In brackets after ≈: the same amount, converted by molar mass.
Key:
Assay type in all cases: functional
[1] = system: Actinomyces naeslundii; assay: In vitro antibacterial activity against the anaerobic Actinomyces naeslundii (Strain UC no.5920)
[2] = system: Bacteroides fragilis; assay: In vitro antibacterial activity against the anaerobic Bacteroides fragilis (Strain UC no.6864)
How it was run: (§1)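 Agar dilution with serial twofold drug dilutions in Schaedler broth mixed into molten Wilkens-Chalgren agar. Strains grown 48 h on Schaedler agar, suspended to 0.5 McFarland, and 0.001 mL spotted by replicator. All steps done anaerobically. Incubation 48 h at 37 °C. MIC is the least drug inhibiting growth; a faint film or fewer than three colonies scored negative.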

[3] = system: Bacteroides fragilis; assay: In vitro antibacterial activity against the anaerobic Bacteroides fragilis (Strain UC no.6862); how it was run: as §1
[4] = system: Prevotella melaninogenica; assay: In vitro antibacterial activity against the anaerobic Bacteroides melaninogenicus (Strain UC no.6326); how it was run: as §1
[5] = system: Bacteroides thetaiotaomicron; assay: In vitro antibacterial activity against the anaerobic Bacteroides thetaiotaomicron (Strain UC no.6512); how it was run: as §1
[6] = system: Clostridioides difficile; assay: In vitro antibacterial activity against the anaerobic Clostridium difficile (Strain UC no.6834); how it was run: as §1
[7] = system: Clostridioides difficile; assay: In vitro antibacterial activity against the anaerobic Clostridium difficile (Strain UC no.6857); how it was run: as §1
[8] = system: Clostridioides difficile; assay: In vitro antibacterial activity against the anaerobic Clostridium difficile (Strain UC no.6858); how it was run: as §1
[9] = system: Clostridioides difficile; assay: In vitro antibacterial activity against the anaerobic Clostridium difficile (Strain UC no.6860); how it was run: as §1
[10] = system: Clostridioides difficile; assay: In vitro antibacterial activity against the anaerobic Clostridium difficile (Strain UC no.6861); how it was run: as §1
[11] = system: Clostridium novyi; assay: In vitro antibacterial activity against the anaerobic Clostridium novyi B(Strain UC no.6329); how it was run: as §1
[12] = system: Clostridium perfringens; assay: In vitro antibacterial activity against the anaerobic Clostridium perfringens (Strain UC no.247)
[13] = system: Clostridium perfringens; assay: In vitro antibacterial activity against the anaerobic Clostridium perfringens (Strain UC no.6509)
[14] = system: Paraclostridium bifermentans; assay: In vitro antibacterial activity against the anaerobic Clostridium bifermentans (Strain UC no.6507); how it was run: as §1
[15] = system: Paeniclostridium sordellii; assay: In vitro antibacterial activity against the anaerobic Clostridium sordellii (Strain UC no.6505); conditions: Paraclostridium sordellii; how it was run: as §1
[16] = system: Clostridium tertium; assay: In vitro antibacterial activity against the anaerobic Clostridium tertium(Strain UC no.6508); how it was run: as §1
[17] = system: Eggerthella lenta; assay: In vitro antibacterial activity against the anaerobic Eubacterium lentum(Strain UC no.6522); how it was run: as §1
[18] = system: Eubacterium limosum; assay: In vitro antibacterial activity against the anaerobic Eubacterium limosum(Strain UC no.6515); how it was run: as §1
[19] = system: Fusobacterium varium; assay: In vitro antibacterial activity against the anaerobic Fusobacterium varium(Strain UC no.6052); how it was run: as §1
[20] = system: Fusobacterium necrophorum; assay: In vitro antibacterial activity against the anaerobic Fusobacterium necrophorum (Strain UC no.6568); how it was run: as §1
[21] = system: Klebsiella pneumoniae; assay: In vivo antibacterial activity against Klebsiella pneumoniae(UC no 58) infected mice after sc administration
How it was run: (§2)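 Fresh drug solutions were given subcutaneously (0.2 mL) or by oral intubation (0.5 mL), per line. Dosing was immediately after infection, then daily for 4 consecutive days, with 3 further days of observation. CD50 was calculated by Spearman-Karber.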

[22] = system: Pasteurella multocida; assay: In vitro antibacterial activity against the aerobic Pasteurella multocida (Strain UC no.264)
How it was run: (§3)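 Broth microdilution in brain/heart infusion broth with twofold drug dilutions. Inoculum was a standardized suspension giving 10⁵ viable cells/mL final. Plates were incubated 20 h at 37 °C. MIC (mcg/mL) = lowest concentration with no visible growth.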

[23] = system: Proteus vulgaris; assay: (§4) In vivo antibacterial activity against Proteus vulgaris(UC 347) infected mice after oral administration; how it was run: as §2
[24] = system: Peptostreptococcus anaerobius; assay: In vitro antibacterial activity against the anaerobic Peptostreptococcus anaerobius(Strain UC no.6321); how it was run: as §1
[25] = system: Peptoniphilus asaccharolyticus; assay: In vitro antibacterial activity against the anaerobic Peptococcus asaccharolyticus (Strain UC no.6214); how it was run: as §1
[26] = system: Finegoldia magna; assay: In vitro antibacterial activity against the anaerobic Peptococcus magnus(Strain UC no.6258); how it was run: as §1
[27] = system: Cutibacterium acnes; assay: In vitro antibacterial activity against the anaerobic Propionibacterium acnes(Strain UC no.6564); how it was run: as §1
[28] = system: Staphylococcus aureus; assay: In vitro antibacterial activity against the aerobic Staphylococcus aureus (Strain UC no.6687); how it was run: as §3
[29] = system: Staphylococcus aureus; assay: In vitro antibacterial activity against the aerobic Staphylococcus aureus (Strain UC no.6690); how it was run: as §3
[30] = system: Staphylococcus aureus; assay: In vivo antibacterial activity against Staphylococcus aureus (UC no 76) infected mice after sc administration (value in parenthesis is 95% confidence interval); how it was run: as §2
[31] = system: Staphylococcus aureus; assay: In vivo antibacterial activity against Staphylococcus aureus(UC 76) infected mice after oral administration (value in parenthesis is 95% confidence interval); how it was run: as §2
[32] = system: Streptococcus pneumoniae; assay: In vivo antibacterial activity against Streptococcus pneumoniae I(UC 41) infected mice after oral administration (value in parenthesis is 95% confidence interval); how it was run: as §2
[33] = system: Enterococcus faecalis; assay: In vitro antibacterial activity against the aerobic […] (Strain UC no.694); how it was run: as §3
[34] = system: Staphylococcus epidermidis; assay: In vitro antibacterial activity against the aerobic Staphylococcus epidermidis (Strain UC no.719); how it was run: as §3
[35] = system: Staphylococcus aureus; assay: In vitro antibacterial activity against the aerobic Staphylococcus aureus (Strain UC no.6685); how it was run: as §3
[36] = system: Parabacteroides distasonis; assay: In vitro antibacterial activity against the anaerobic Bacteroides distasonis (Strain UC no.6518)
[37] = system: Bacteroides fragilis; assay: In vitro antibacterial activity against the anaerobic Bacteroides fragilis (Strain UC no.6513); how it was run: as §1
[38] = system: Streptococcus pneumoniae; assay: In vivo antibacterial activity against Streptococcus pneumoniae III (UC no 3213) infected mice after sc administration (value in parenthesis is 95% confidence interval); how it was run: as §2
[39] = system: Klebsiella pneumoniae; assay: (§5) In vivo antibacterial activity against Klebsiella pneumoniae(UC 58) infected mice after oral administration; how it was run: as §2
[40] = system: Mus musculus; assay: In vivo antibacterial activity against Escherichia coli (UC no 311) infected mice after sc administration; how it was run: as §2
[41] = system: Mus musculus; assay: In vivo antibacterial activity against Klebsiella pneumoniae (UC 58) infected mice after sc administration; how it was run: as §2
[42] = system: Mus musculus; assay: In vivo antibacterial activity against Pasteurella multocida (UC no 264) infected mice after sc administration; how it was run: as §2
[43] = system: Mus musculus; assay: In vivo antibacterial activity against Plasmodium berghei infected mice (Mus musculus) after subcutaneous administration
[44] = system: Mus musculus; assay: In vivo antibacterial activity against Proteus vulgaris (UC no 347) infected mice after sc administration; how it was run: as §2
[45] = system: Mus musculus; assay: In vivo antibacterial activity against Streptococcus pneumoniae I(UC 41) infected mice after oral administration; how it was run: as §2
[46] = system: Mus musculus; assay: In vivo antibacterial activity against Streptococcus pneumoniae […](UC 3213) infected mice after sc administration; how it was run: as §2
[47] = system: Mus musculus; assay: In vivo antibacterial activity against Streptococcus pyogenes(UC 152) infected mice after oral administration; how it was run: as §2
[48] = system: Mus musculus; assay: In vivo antibacterial activity against Streptococcus pyogenes(UC 152) infected mice after sc administration; how it was run: as §2
[49] = system: Mus musculus; assay: as §4; how it was run: as §2
[50] = system: Mus musculus; assay: In vivo antibacterial activity against Streptococcus pneumoniae III(UC 3213) infected mice after oral administration; how it was run: as §2
[51] = system: Mus musculus; assay: as §5; how it was run: as §2
[52] = system: Mus musculus; assay: In vivo antibacterial activity against Streptococcus pneumoniae I (UC 41) infected mice after sc administration; how it was run: as §2

In the case of CC[C@@H]1CCN[C@H](C(=O)N[C@@H]([C@H]2O[C@H](SC)[C@H](O)[C@@H](O)[C@H]2O)[C@H](C)Cl)C1 [PIRLIMYCIN], the MIC [1] was 0.25 µg/mL (≈ 0.608 µM), the MIC [2] was 2 µg/mL (≈ 4.87 µM) and the MIC [3] was 15.6 µg/mL (≈ 38 µM). For the same molecule, the MIC [4] was 0.06 µg/mL (≈ 0.146 µM), the MIC [5] was 0.5 µg/mL (≈ 1.22 µM) and the MIC [6] was 3.9 µg/mL (≈ 9.49 µM). For the same molecule, the MIC [7] was 125 µg/mL (≈ 304 µM), the MIC [8] was 3.9 µg/mL (≈ 9.49 µM) and the MIC [9] was 500 µg/mL (≈ 1220 µM). For the same molecule, the MIC [10] was 2 µg/mL (≈ 4.87 µM), the MIC [11] was 0.12 µg/mL (≈ 0.292 µM) and the MIC [12] was 0.12 µg/mL (≈ 0.292 µM). The MIC [13] was 0.12 µg/mL (≈ 0.292 µM), the MIC [14] was 0.06 µg/mL (≈ 0.146 µM) and the MIC [15] was 0.5 µg/mL (≈ 1.22 µM). For the same molecule, the MIC [16] was 7.8 µg/mL (≈ 19 µM), the MIC [17] was 1 µg/mL (≈ 2.43 µM) and the MIC [18] was 2 µg/mL (≈ 4.87 µM). For the same molecule, the MIC [19] was 3.9 µg/mL (≈ 9.49 µM), the MIC [20] was 0.06 µg/mL (≈ 0.146 µM) and the CD50 [21] was >320 mg/kg. For the same molecule, the MIC [22] was 62.5 µg/mL (≈ 152 µM), the CD50 [23] was >400 mg/kg and the MIC [24] was 0.12 µg/mL (≈ 0.292 µM). It also gave an MIC [25] of 0.25 µg/mL (≈ 0.608 µM), an MIC [26] of 0.06 µg/mL (≈ 0.146 µM) and an MIC [27] of 0.12 µg/mL (≈ 0.292 µM). For the same molecule, the MIC [28] was 0.2 µg/mL (≈ 0.487 µM), the MIC [29] was 0.2 µg/mL (≈ 0.487 µM) and the CD50 [30] was 0.4 mg/kg. For the same molecule, the CD50 [31] was 2.9 mg/kg, the CD50 [32] was 20.3 mg/kg and the MIC [33] was 6.25 µg/mL (≈ 15.2 µM). The MIC [34] was 0.2 µg/mL (≈ 0.487 µM), the MIC [35] was > 25 µg/mL and the MIC [36] was < 0.03 µg/mL. For the same molecule, the MIC [37] was 0.12 µg/mL (≈ 0.292 µM), the CD50 [38] was 2.7 mg/kg and the CD50 [39] was >400 mg/kg.
With CCC[C@@H]1C[C@@H](C(=O)N[C@@H]([C@H]2O[C@H](SC)[C@H](O)[C@@H](O)[C@H]2O)[C@H](C)Cl)N(C)C1 [CLINDAMYCIN] the CD50 [40] was >160 mg/kg, the CD50 [41] was >320 mg/kg and the CD50 [42] was >160 mg/kg. The CD50 [43] was 53 mg/kg, the CD50 [44] was >160 mg/kg and the CD50 [45] was 45.5 mg/kg. The CD50 [46] was 20 mg/kg, the CD50 [47] was 12.3 mg/kg and the CD50 [48] was 2.3 mg/kg. For the same molecule, the CD50 [49] was >400 mg/kg, the CD50 [50] was 37.9 mg/kg and the CD50 [51] was >400 mg/kg. It also gave a CD50 [52] of 40 mg/kg.
